Assays:
H5N1 subtype [1] = experiment: Antiviral activity against Influenza A virus Duck/MN/1525/81/H5N1 infected MDCK cells assessed as inhibition of virus-induced cytopathic effect after 3 days; type: functional, organism-based, Influenza A virus (A/duck/Minnesota/1525/1981(H5N1)); conditions: Influenza A virus, MDCK, 72 h
[2] = Selectivity ratio of IC50 for MDCK cells to EC50 for Influenza A virus California/07/2009 /H1N1 by neutral red dye uptake assay; type: ADME, cell-based; conditions: dog, MDCK cells; read-out: Ratio IC50/EC50
In short: (§1)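 Neutral red uptake in MDCK cells: IC50 (50% inhibition of uninfected cells) divided by EC50 (50% inhibition of virus effect), both from replicate serial-dilution assays.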

[3] = Selectivity ratio of IC50 for MDCK cells to EC50 for Influenza B virus Malaysia/2506/2004 by neutral red dye uptake assay; type: ADME, cell-based; conditions: dog, MDCK cells; read-out: Ratio IC50/EC50; in short: as §1
Influenza A virus [4] = experiment: Antiviral activity against Influenza A virus California/07/2009 /H1N1 infected MDCK cells after 42 to 46 hrs by neutral red dye uptake assay; type: functional, organism-based, A/California/07/2009(H1N1); conditions: Influenza A virus, A/California/07/2009(H1N1), MDCK
[5] = Selectivity ratio of IC50 for MDCK cells to EC90 for Influenza A virus California/07/2009 /H1N1 by virus yield reduction assay; type: ADME, cell-based; conditions: dog, MDCK cells
In short: (§2)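 IC50 (50% inhibition of uninfected MDCK cells) divided by EC90 (concentration reducing the infectious virus titer by 90% in the yield reduction assay).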

H5N1 subtype [6] = experiment: Antiviral activity against Influenza A virus Hong Kong/213/2003/H5N1 infected MDCK cells after 3 days by virus yield reduction assay; type: functional, Influenza A virus (A/Hong Kong/213/2003(H5N1)); conditions: Influenza A virus, MDCK, 72 h
[7] = Selectivity ratio of IC50 for MDCK cells to EC50 for Influenza A virus Gull/PA/4175/83/H5N1 by neutral red dye uptake assay; type: ADME, cell-based; conditions: dog, MDCK cells; read-out: Ratio IC50/EC50; in short: as §1
[8] = Selectivity ratio of IC50 for MDCK cells to EC50 for inhibition of virus-induced cytopathic effect of Influenza A virus Gull/PA/4175/83/H5N1; type: cell-based; conditions: dog, MDCK cells; read-out: Ratio IC50/EC50
In short: (§3)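 IC50 (50% inhibition of uninfected MDCK cells) divided by EC50 (concentration reducing virus-induced CPE by 50%, scored visually), both from replicate serial-dilution assays.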

Influenza A virus [9] = experiment: Antiviral activity against Influenza A virus Vietnam/1203/ 2004H/H5N1 infected MDCK cells after 3 days by virus yield reduction assay; type: functional, A/Viet Nam/1203/2004(H5N1)
[10] = Selectivity ratio of IC50 for MDCK cells to EC50 for inhibition of virus-induced cytopathic effect of Influenza A virus Duck/MN/1525/81/H5N1; type: cell-based; conditions: dog, MDCK cells; read-out: Ratio IC50/EC50; in short: as §3
Influenza A virus [11] = experiment: Antiviral activity against Influenza A virus California/07/2009 /H1N1 infected MDCK cells after 3 days by virus yield reduction assay; type: functional, A/California/07/2009(H1N1); conditions: Influenza A virus, A/California/07/2009(H1N1), MDCK, 72 h
Influenza B virus [12] = experiment: Antiviral activity against Influenza B virus Malaysia/2506/2004 infected MDCK cells after 42 to 46 hrs by neutral red dye uptake assay; type: functional, organism-based, B/Malaysia/2506/2004; conditions: Influenza B virus, B/Malaysia/2506/2004, MDCK
In short: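 Triplicate MDCK wells got serial compound dilutions, then ≤300 CCID50 of virus, with the same inoculum for all replicates. Antiviral effect was read by neutral red dye uptake. EC50 is the concentration giving 50% inhibition of the virus effect, as the mean of triplicates.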

[13] = Selectivity ratio of IC50 for MDCK cells to EC50 for inhibition of virus-induced cytopathic effect of Influenza A virus Wisconsin/67/2005/H3N2; type: cell-based; conditions: dog, MDCK cells; read-out: Ratio IC50/EC50; in short: as §3
[14] = Selectivity ratio of IC50 for MDCK cells to EC50 for inhibition of virus-induced cytopathic effect of Influenza A virus Vietnam/1203/ 2004H/H5N1; type: cell-based; conditions: dog, MDCK cells; read-out: Ratio IC50/EC50; in short: as §3
Influenza B virus [15] = experiment: Antiviral activity against Influenza B virus Malaysia/2506/2004 infected MDCK cells after 3 days by virus yield reduction assay; type: functional, B/Malaysia/2506/2004
In short: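 Yield reduction assay: MDCK cells got serial compound dilutions and ≤300 CCID50 virus, in triplicate. Progeny virus was titrated. EC90 is the concentration reducing the infectious titer by 90%, as the mean of triplicates.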

H5N1 subtype [16] = experiment: Antiviral activity against Influenza A virus Gull/PA/4175/83/H5N1 infected MDCK cells after 42 to 46 hrs by neutral red dye uptake assay; type: functional, organism-based, Influenza A virus (A/gull/Pennsylvania/4175/83(H5N1)); conditions: Influenza A virus, MDCK
H5N1 subtype [17] = experiment: Antiviral activity against Influenza A virus Hong Kong/213/2003/H5N1 infected MDCK cells after 42 to 46 hrs by neutral red dye uptake assay; type: functional, organism-based, Influenza A virus (A/Hong Kong/213/2003(H5N1))
[18] = Selectivity ratio of IC50 for MDCK cells to EC90 for Influenza A virus Solomon Islands/03/2006/H1N1 by virus yield reduction assay; type: ADME, cell-based; conditions: dog, MDCK cells; in short: as §2
[19] = Influenza A virus, A/Viet Nam/1203/2004(H5N1), MDCK
[20] = Influenza B virus, B/Malaysia/2506/2004, MDCK, 72 h

| Structure (SMILES) | EC50 (H5N1 subtype [1]) | selectivity ratio [2] | selectivity ratio [3] | EC50 (Influenza A virus [4]) | selectivity ratio [5] | EC90 (H5N1 subtype [6]) | selectivity ratio [7] | selectivity ratio [8] | EC90 (Influenza A virus [9]; [19]) | selectivity ratio [10] | EC90 (Influenza A virus [11]) | EC50 (Influenza B virus [12]) | selectivity ratio [13] | selectivity ratio [14] | EC90 (Influenza B virus [15]; [20]) | EC50 (H5N1 subtype [16]) | EC50 (H5N1 subtype [17]; Influenza A virus, MDCK) | selectivity ratio [18] | further results |
| --- | --- | --- | --- | --- | --- | --- | --- | --- | --- | --- | --- | --- | --- | --- | --- | --- | --- | --- | --- |
| NC(=O)c1ncn([C@@H]2O[C@H](CO)[C@@H](O)[C@H]2O)n1 [RIBAVIRIN] | 35.4 µM | > 68 | > 67 | 19.4 µM | > 101 | 16.8 µM | > 48 | > 55 | 11.6 µM | > 37 | 13 µM | 19.5 µM | > 80 | > 156 | 22.2 µM | 27.4 µM | 9.4 µM | > 49 |  |
| Nc1ccn([C@H]2C[C@@H](CO)[C@H](O)[C@@H]2O)c(=O)n1 | > 414 µM | 1 | < 10 | > 414 µM | 1 | > 41 µM | < 10 | < 10 | > 41 µM | 1 | > 414 µM | > 41 µM | < 10 | < 10 | > 41 µM | > 41 µM | > 41 µM | < 10 |  |
| Nc1ccn([C@@H]2C[C@H](CO)[C@@H](O)[C@H]2O)c(=O)n1 | 1.8 µM | > 259 | > 518 | 1.6 µM | > 109 | 2.1 µM | > 414 | > 518 |  | > 230 | 3.8 µM | 0.8 µM | > 259 | > 518 |  | 1 µM |  | > 318 | EC90 (Influenza A virus [9]): 5.7 µM; EC90 (Influenza B virus [15]): 1.5 µM; EC50 (H5N1 subtype [17]; mdck): 0.8 µM |
